High-throughput results as filed in PubChem.
ROMK primary: modulators of human ROMK potassium channel; P48048; Tet-inducible ROMK, thallium flux fluorescence; actives lie on both sides; B-score at 10 µM; 130,000 tested, 2% active;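 active = signal ratio slope over the read window, or its plate-corrected B-score, at least 3 SD from the plate mean, either direction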;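 note: B-score of the F/F0 ratio slope over 7 to 12 s after thallium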
Dynein cargo inh: blocks dynein driven cargo transport along microtubules | 3617.4 mouse cells, GR-EGFP nuclear translocation imaging; test concentration mostly 20 µM; stimulated with dexamethasone, 1 µM; hits give low values | z-score, hits read low | AID 1381 | 220,000 tested, 0.47% active;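 active = plate z-score of nuclear minus cytoplasmic receptor signal below a set negative limit, without overly bright fluorescence or cell loss, cut at about -3.5 in these data, passing the limit was not always enough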;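 note: z-score of nuclear minus cytoplasmic ring GR-EGFP intensity difference per well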
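Buffer or medium: tet-free, stripped-serum medium; Also added: dexamethasone, 1.0 µM final; Technique: high-content fluorescence imaging after fixation; Times: 48 h induction, 1 h compound, 30 min dex at 37 °C; Read-out: per-cell GR-EGFP intensity, nucleus versus surrounding cytoplasmic ring, well-averaged.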
KCC2 mod: modulates chloride dependent transport by human KCC2; KCC2 cells, thallium flux FluoZin-2 fluorescence; B-score of Tl+ flux slope (higher = more flux/activation; lower = inhibition) at 10 µM; 190,000 tested, 2.2% active;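 active = thallium flux slope and its plate-corrected score both differing from the plate sample mean at a set confidence after two filtering rounds, in either direction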;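 note: slope of fluorescence scaled to starting intensity during 10 to 20 s after thallium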
Target sequence (Q9H2X9 whole entry, looked up): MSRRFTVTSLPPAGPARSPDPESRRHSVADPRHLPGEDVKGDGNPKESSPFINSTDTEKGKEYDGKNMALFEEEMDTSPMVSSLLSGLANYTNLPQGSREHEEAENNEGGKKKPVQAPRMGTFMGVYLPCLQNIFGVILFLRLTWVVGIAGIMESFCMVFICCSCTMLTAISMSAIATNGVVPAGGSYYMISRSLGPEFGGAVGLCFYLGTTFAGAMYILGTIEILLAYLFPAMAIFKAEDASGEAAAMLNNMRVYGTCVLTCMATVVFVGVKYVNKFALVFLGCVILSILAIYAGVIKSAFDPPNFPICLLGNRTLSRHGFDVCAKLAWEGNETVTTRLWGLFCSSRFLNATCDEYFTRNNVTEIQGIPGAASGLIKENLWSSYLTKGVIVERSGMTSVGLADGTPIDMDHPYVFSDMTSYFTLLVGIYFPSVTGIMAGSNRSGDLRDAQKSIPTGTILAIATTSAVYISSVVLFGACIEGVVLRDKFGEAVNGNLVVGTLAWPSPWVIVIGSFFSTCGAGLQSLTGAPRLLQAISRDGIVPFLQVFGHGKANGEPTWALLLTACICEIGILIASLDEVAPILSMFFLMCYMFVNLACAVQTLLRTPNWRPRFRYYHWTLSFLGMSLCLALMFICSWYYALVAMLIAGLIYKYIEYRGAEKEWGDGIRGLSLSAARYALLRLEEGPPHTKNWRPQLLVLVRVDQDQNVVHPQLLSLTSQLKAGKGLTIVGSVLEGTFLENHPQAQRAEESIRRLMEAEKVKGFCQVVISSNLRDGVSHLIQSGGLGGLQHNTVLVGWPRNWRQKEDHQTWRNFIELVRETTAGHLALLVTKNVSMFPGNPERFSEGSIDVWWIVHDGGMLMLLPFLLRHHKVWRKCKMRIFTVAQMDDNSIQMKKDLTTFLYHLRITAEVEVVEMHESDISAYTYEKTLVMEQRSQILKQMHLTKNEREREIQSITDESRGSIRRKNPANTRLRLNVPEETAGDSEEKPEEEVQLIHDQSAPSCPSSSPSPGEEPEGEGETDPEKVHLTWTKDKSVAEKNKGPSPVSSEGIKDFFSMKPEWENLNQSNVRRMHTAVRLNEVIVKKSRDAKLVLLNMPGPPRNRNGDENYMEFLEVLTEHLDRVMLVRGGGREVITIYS
Autophagy HCS: autophagy modulation, high-content screen; MEF GFP-LC3 puncta imaging; test concentration mostly 10 µM; calls only at 10 µM (by protocol); 190,000 tested, 0.98% active;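 active = percentage of spot-positive cells more than 3 SD above its plate mean, without a fluorescence outlier flag or 80% toxicity; inconclusive = no clear call, values can overlap the other calls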;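 note: spot-positive cell cutoff set from DMSO-treated cells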
Redox H2O2 prof: compounds producing H2O2 with reducing agent – biochemical, NIH compound library profiling, artefact control for MLSCN library redox annotation, primary screen; DTT-dependent redox cycling H2O2, phenol red/HRP absorbance; 100% = 100 µM peroxide control, 0% = buffer; activation, % at 10 µM; 200,000 tested, 0.03% active; AID 878;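 active = activation of at least 50% relative to the plate's high and low controls in the primary single-dose screen; inactive = activation below 50%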;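 note: compound incubated with DTT at 0.8 mM final as the reducing agent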
DTT redox conf: confirmation of DTT-dependent redox cycling H2O2 generators | shares compounds with Redox H2O2 prof | EC50, µM | phenol red-HRP absorbance | AID 1234 | 60 tested, 40% active;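 active = EC50 under a set limit for hydrogen peroxide production with the reducing agent DTT present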
Dynein inh conf: dynein cargo transport inhibition, confirmation; calls only at 20 µM; shares compounds with Dynein cargo inh; 3617.4 GR-EGFP nuclear translocation imaging, dexamethasone-induced; 1,000 tested, 69% active; AID 463116;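 active = inhibition of receptor movement into the nucleus at or above a set limit in both runs, with normal cell brightness and cell count; inconclusive = limit reached in only one run, brightness and count normal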;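 note: dexamethasone at 1 µM final in well for 30 min; nuclear minus cytoplasmic GR-EGFP mean intensity difference in channel 2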
ROMK hit retest: human ROMK channel modulation, retest confirmation; shares compounds with ROMK primary; ROMK thallium flux, fluorescence ratio; hits give low values; normalized thallium flux (F/F0 slope) at 10 µM; 3,000 tested, 54% active; AID 1917;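 active = Flux at 10 µM at least 3 SD below or above vehicle control mean in one or both replicates; inconclusive = no clear call, values can overlap the other calls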
An asterisk follows results filed as active; i = inactive; ? = inconclusive; . = no result shown; + = active, no number. The list is not random: actives were taken first. Their share in the collection is about 4.1%.

SMILES	ROMK primary	Dynein cargo inh	KCC2 mod	Autophagy HCS	Redox H2O2 prof	Dynein inh conf	others
Cc1ccc(NC2=C/C(=N\S(=O)(=O)c3cccs3)c3ccccc3C2=O)c(C)c1	-2.16	-2.15	-0.0221	i	323.1*	.	DTT redox conf=18.4*
CCOC(=O)/C(=C\c1cccnc1)C(=O)c1cc(C(C)=O)c(Nc2ccccc2)s1	-2.99*	-5.68*	-0.429	+	0.1	+	ROMK hit retest=0.0505*
O=C(NCC1CCN(S(=O)(=O)c2ccccc2)CC1)Nc1ccccc1	.	1.33	0.252	.	.	.
COc1ccc(-c2cc(-c3ccccc3)nc(=O)[nH]2)cc1	.	0.428	.	.	.	.
Cc1noc(C)c1-c1nc(CS(=O)(=O)c2ccc(F)cc2)no1	.	0.463	0.744	.	.	.
C/C(=N/NC(=O)c1ccncc1)C1=C(O)CC(C)(C)CC1=O	0.058	0.913	0.00812	i	-0.5	.
O=C1N/C(=C/c2ccc(N3CCOCC3)o2)C(=O)N1c1cccc(Cl)c1	-4.88*	-4.15	-2.28	i	-0.5	i	ROMK hit retest=0.0387*
CCN(CC)c1ccc(/C=C/c2cc(-c3ccccc3)c3ccccc3n2)cc1	.	-5.64	i	.	.	i
COc1cccc(C2CC(c3c(Cl)cccc3Cl)n3nc(N)nc3N2)c1 (stereo unspecified)	.	-0.401	-0.611	.	0.2	.
Cc1ccc(C)c(S(=O)(=O)NCc2ccc(C(=O)N3CCC(Cc4ccccc4)CC3)cc2)c1	.	-1.14	0.103	i	0.7	.
O=C(NCc1cccnc1)/C(=C\c1ccc(-c2cccc(Cl)c2)o1)S(=O)(=O)c1ccccc1	-4.79*	-4.3*	-0.227	i	-0.1	+	ROMK hit retest=0.0501*
Cc1cc(Br)ccc1OCC(=O)NNC(=O)Cc1ccccc1	-0.197	-0.735	-0.0897	i	0.0	.
Cc1oc2c(c1C(=O)c1ccccc1)C(=O)C(=O)c1ccccc1-2	.	-1.52	-1.84	i	373.5*	.	DTT redox conf=>50;ROMK hit retest=?
Cc1ncc(CCl)c2c1OC(C)(C)OC2	0.351	-4.41*	1.9	i	1.7	i
CC1(C)CC(=O)C2=C(C1)Oc1nc3ccccc3cc1C2C(C#N)C#N (stereo unspecified)	-3.55*	-4.39*	.	i	-0.8	+	ROMK hit retest=0.0583*
Cc1ccc(SC(=O)c2c(C)noc2-c2cc(C)on2)cc1	-1.59	-5.08*	0.165	.	.	+
CCOC(=O)N1CCN(c2cc(NCCC(=O)O)c3c4c(onc24)-c2ccccc2C3=O)CC1	.	-0.0665	-2.78	i	141.1*	.	DTT redox conf=>50
Cc1cc(C)c(S(=O)(=O)Nc2cc(SCC(=O)O)c(O)c3ccccc23)cc1C	-0.658	-1.01	-0.766	i	119.5*	.	DTT redox conf=>50
CCOc1cc(/C=C2/SC(=S)NC2=O)ccc1OC(=O)c1ccco1	-1.47	0.611	1.36	i	-0.8	.
COc1cccc(Oc2cncnc2-c2ccc(OC)cc2O)c1	.	-0.367	-0.689	i	59.7*	.	DTT redox conf=>50
COc1cccc(CC(NC(C)=O)C(=O)NC2CCN(C(=O)C3CC3)CC2)c1OC (stereo unspecified)	0.0758	-0.85	0.201	i	-0.2	.
C/C(=N\NC(=O)Cn1cc([N+](=O)[O-])cn1)c1ccc(O)cc1	-0.0155	-0.0222	-0.543	.	.	.
O=C(NCc1cccnc1)/C(=C/c1ccc(-c2cccc(Cl)c2)o1)S(=O)(=O)c1ccccc1	-5.31*	-3.85*	0.0207	i	-3.9	+	ROMK hit retest=0.0512*
O=C(CN(c1ccc(Br)cc1)S(=O)(=O)c1ccc(Cl)c([N+](=O)[O-])c1)NCCc1ccccc1	0.391	0.0285	0.0864	i	-0.4	.
COc1ccc(-n2c(C)cc(/C=C3\SC(=S)NC3=O)c2C)cc1	.	-1.46	1.81	i	-1.2	.
SMILES	ROMK primary	Dynein cargo inh	KCC2 mod	Autophagy HCS	Redox H2O2 prof	Dynein inh conf	others
CCN(CC)S(=O)(=O)c1cc(NC(=O)CCCOc2ccc(C(C)=O)cc2)ccc1C	.	-0.292	-1.05	i	0.0	.
COc1ccc(-c2cc(C(F)(F)F)nc(S(C)(=O)=O)n2)cc1	-4.23*	-5.32*	0.189	i	0.1	i	ROMK hit retest=0.0552*
O=C1NC(Cc2ccccc2)C(=O)N1CC(=O)N1CCCc2ccccc21 (stereo unspecified)	-0.248	-0.0217	-1.16	i	-2.3	.
C=CCO/N=C(/C)c1ccc(Oc2cnccn2)cc1	0.0138	0.24	0.523	i	-2.3	.
CC(C)(C)NC(=O)C(c1ccncc1)N(Cc1ccc(F)cc1)C(=O)c1ccc(-c2ccccc2)[nH]1 (stereo unspecified)	0.038	-0.924	-3.1	i	-0.1	.
O=C(c1cccs1)n1nc(-c2ccccc2)nc1NCc1ccco1	.	-5.64*	-0.227	i	0.2	i
O=C(NNC(=O)C1CCC(C(=O)NNC(=O)c2cccs2)CC1)c1cccs1 (stereo unspecified)	-0.0327	-0.453	0.0157	i	-0.2	.
CC(C)c1ccc(NC(=O)c2ccc(Br)o2)cc1	.	0.162	.	i	-0.3	.
COC1=C(N)C(=O)c2nc(-c3nc(C(=O)O)c(C)c(-c4ccc(OC)c(OC)c4O)c3N)ccc2C1=O	.	-2.83	0.556	i	132.2*	.	DTT redox conf=1.48*;ROMK hit retest=0.0575*
Cn1c(=O)cc(SCC(=O)N2CCCC2)c2ccc(Cl)cc21	0.421	-0.0117	.	i	-1.1	.
COc1ccc(OC)c(/C(O)=C/C(=O)C(=O)Nc2cc(C)cc(C)c2)c1	-0.343	-0.371	1.19	i	0.8	.
CCOC(=O)/C(=C\c1cccc(O)c1)c1nc2sc(C)c(C)c2c(=O)[nH]1	-4.07*	-4.44*	-0.438	i	-0.3	+	ROMK hit retest=0.0585*
CC1CC(C)(C)NC(=S)N1CCC(=O)N1CCc2ccccc2C1 (stereo unspecified)	0.218	-0.356	0.025	i	0.5	.
Cc1noc(C(F)(F)F)c1C(=O)NNC(=O)c1ccccc1	.	1.37	1.03	.	.	.
O=C(O)c1ccc(NC2=C/C(=N/S(=O)(=O)c3ccccc3)c3ccccc3C2=O)cc1	-3.42*	-4.23*	-0.495	i	149.2*	+	DTT redox conf=2.73*;ROMK hit retest=0.0522*
CCOc1ccc(-n2c(C)cc(C(=O)CCl)c2C)cc1	0.608	-4.77*	-0.0863	+	-0.1	+
O=c1c2ccccc2nc(/C=C/c2ccc([N+](=O)[O-])o2)n1CCCO	-3.06*	-5.62*	.	i	-6.8	+	ROMK hit retest=0.0523*
Cc1ccc(-c2csc(NC(=O)Cc3ccc(F)cc3)n2)o1	4.92*	-3.91*	1.36	i	0.7	i	ROMK hit retest=0.0729
N#C/C(=C/c1ccc(N2CCCCC2)o1)C(=O)Nc1ccc(Cl)cc1	.	-10.5	.	+	1.1	i	ROMK hit retest=0.0482*
COc1ccc(C(=O)N/C=C/n2cnc3cc(C(F)(F)F)ccc32)cc1	.	-0.357	-0.265	.	.	.
COc1ccc(-n2cccc2/C=C/[N+](=O)[O-])cc1	-5.55*	-3.84*	-0.789	i	-0.1	+	ROMK hit retest=0.0412*
COc1ccc(CNC(=O)COC(=O)c2cncc(Br)c2)cc1	0.0731	-0.129	-0.959	i	-0.8	.	ROMK hit retest=0.0774
